{"source": "ChEMBL document CHEMBL1212773", "about": "“Transfer of plasmid-mediated CTX-M-9 from Salmonella enterica serotype Virchow to Enterobacteriaceae in human flora-associated rats treated with cefixime” (2010)", "format_in_all_cases": "functional", "key": {"[1]": {"test_system": "Escherichia coli", "experiment": "Antimicrobial activity against Escherichia coli J5 transconjugants expressing beta lactamase CTX-M-9 isolated from human flora associated C3H rat infected with Salmonella enterica serotype Virchow and treated with Cefixime-cluvulanic acid by Etest method"}, "[2]": {"test_system": "Escherichia coli", "experiment": "Antimicrobial activity against Escherichia coli J5 transconjugants expressing beta lactamase CTX-M-9 isolated from human flora associated C3H rat infected with Salmonella enterica serotype Virchow by Etest method", "procedure,_shortened": "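Etest MICs on Müller-Hinton agar, in μg/ml, with ATCC 25922 as QC. E. coli J5 transconjugants were isolated from feces of HFA C3H rats inoculated intragastrically with 8 log10 CFU J5, then Virchow donor 2 h later, and given sterile water by gavage instead of antibiotic. Isolates were selected on Drigalski agar with 250 μg/ml rifampin and 4 μg/ml cefixime and confirmed as J5 carrying blaCTX-M-9 by PCR/PFGE.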"}, "[3]": {"test_system": "Escherichia coli", "experiment": "Antimicrobial activity against Escherichia coli ATCC 25922 by Etest method", "procedure,_shortened": "(§1)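 MICs read from Etest strips on Müller-Hinton agar, in μg/ml. E. coli ATCC 25922 served as the QC strain. Susceptible or resistant calls followed CLSI clinical breakpoints or EUCAST epidemiological cutoffs for cefotaxime, ceftazidime, ceftiofur, cefoxitin and cefuroxime.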"}, "[4]": {"test_system": "Escherichia coli", "experiment": "Antimicrobial activity against Escherichia coli J5 transconjugants expressing beta lactamase CTX-M-9 isolated from human flora associated C3H rat infected with Salmonella enterica serotype Virchow and treated with Cefixime by Etest method", "procedure,_shortened": "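Etest MICs on Müller-Hinton agar, in μg/ml, with ATCC 25922 as QC. Isolates were fecal E. coli J5 transconjugants from human flora-associated C3H rats coinoculated orally with 8 log10 CFU J5, then Virchow donor, and gavaged with cefixime 4 mg/kg twice daily for 8 days. Isolates were picked on Drigalski agar with 250 μg/ml rifampin plus 4 μg/ml cefixime and confirmed by PCR/PFGE and blaCTX-M-9 PCR.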"}, "[5]": {"test_system": "Salmonella enterica", "experiment": "Antimicrobial activity against Salmonella enterica serotype Virchow 3464b by Etest method", "procedure,_shortened": "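MIC determined by Etest strips on Müller-Hinton agar; E. coli ATCC 25922 used as the quality-control strain. Donor strain grown aerobically in brain heart infusion. Susceptible/resistant categories assigned from CLSI clinical breakpoints or EUCAST epidemiological cutoffs for cefotaxime, ceftazidime, ceftiofur, cefoxitin and cefuroxime. MICs expressed in μg/ml.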"}, "[6]": {"test_system": "Escherichia coli", "experiment": "Antimicrobial activity against Escherichia coli J5 by Etest method", "procedure,_shortened": "as §1"}}, "data": [{"compound": "COc1cc(Cc2cnc(N)nc2N)cc(OC)c1OC", "note": "[TRIMETHOPRIM]", "values": [{"measurement": "MIC", "setting": "[1]", "result": 1, "unit": "µg/mL"}, {"measurement": "MIC", "setting": "[2]", "result": 0.5, "unit": "µg/mL"}, {"measurement": "MIC", "setting": "[3]", "result": 0.5, "unit": "µg/mL"}, {"measurement": "MIC", "setting": "[4]", "result": 0.5, "unit": "µg/mL"}, {"measurement": "MIC", "setting": "[5]", "result": "> 64", "unit": "µg/mL"}, {"measurement": "MIC", "setting": "[6]", "result": 0.5, "unit": "µg/mL"}]}, {"compound": "CCn1cc(C(=O)O)c(=O)c2ccc(C)nc21", "note": "[NALIDIXIC ACID]", "values": [{"measurement": "MIC", "setting": "[1]", "result": 4, "unit": "µg/mL"}, {"measurement": "MIC", "setting": "[2]", "result": 4, "unit": "µg/mL"}, {"measurement": "MIC", "setting": "[3]", "result": 4, "unit": "µg/mL"}, {"measurement": "MIC", "setting": "[4]", "result": 4, "unit": "µg/mL"}, {"measurement": "MIC", "setting": "[5]", "result": 256, "unit": "µg/mL"}, {"measurement": "MIC", "setting": "[6]", "result": 4, "unit": "µg/mL"}]}, {"compound": "CO[C@H]1/C=C/O[C@@]2(C)Oc3c(C)c(O)c4c(O)c(c(/C=N/N5CCN(C)CC5)c(O)c4c3C2=O)NC(=O)/C(C)=C\\C=C\\[C@H](C)[C@H](O)[C@@H](C)[C@@H](O)[C@@H](C)[C@H](OC(C)=O)[C@@H]1C", "note": "[RIFAMPIN]", "values": [{"measurement": "MIC", "setting": "[1]", "result": "> 512", "unit": "µg/mL"}, {"measurement": "MIC", "setting": "[2]", "result": "> 512", "unit": "µg/mL"}, {"measurement": "MIC", "setting": "[3]", "result": 4, "unit": "µg/mL"}, {"measurement": "MIC", "setting": "[4]", "result": "> 512", "unit": "µg/mL"}, {"measurement": "MIC", "setting": "[5]", "result": 4, "unit": "µg/mL"}, {"measurement": "MIC", "setting": "[6]", "result": "> 512", "unit": "µg/mL"}]}, {"compound": "CN[C@@H]1[C@H](O[C@H]2[C@H](O[C@H]3[C@H](O)[C@@H](O)[C@H](N=C(N)N)[C@@H](O)[C@@H]3N=C(N)N)O[C@@H](C)[C@]2(O)C=O)O[C@@H](CO)[C@H](O)[C@H]1O", "note": "[STREPTOMYCIN]", "values": [{"measurement": "MIC", "setting": "[1]", "result": 2, "unit": "µg/mL"}, {"measurement": "MIC", "setting": "[2]", "result": 2, "unit": "µg/mL"}, {"measurement": "MIC", "setting": "[3]", "result": 2, "unit": "µg/mL"}, {"measurement": "MIC", "setting": "[4]", "result": 2, "unit": "µg/mL"}, {"measurement": "MIC", "setting": "[5]", "result": 128, "unit": "µg/mL"}, {"measurement": "MIC", "setting": "[6]", "result": 2, "unit": "µg/mL"}]}, {"compound": "CC(C)(O/N=C(\\C(=O)N[C@@H]1C(=O)N2C(C(=O)[O-])=C(C[n+]3ccccc3)CS[C@H]12)c1csc(N)n1)C(=O)O", "note": "[CEFTAZIDIME]", "values": [{"measurement": "MIC", "setting": "[1]", "result": 1, "unit": "µg/mL"}, {"measurement": "MIC", "setting": "[2]", "result": 1, "unit": "µg/mL"}, {"measurement": "MIC", "setting": "[3]", "result": 0.125, "unit": "µg/mL"}, {"measurement": "MIC", "setting": "[4]", "result": 1, "unit": "µg/mL"}, {"measurement": "MIC", "setting": "[5]", "result": 8, "unit": "µg/mL"}, {"measurement": "MIC", "setting": "[6]", "result": 0.125, "unit": "µg/mL"}]}, {"compound": "Cc1cc(NS(=O)(=O)c2ccc(N)cc2)no1", "note": "[SULFAMETHOXAZOLE]", "values": [{"measurement": "MIC", "setting": "[1]", "result": 4, "unit": "µg/mL"}, {"measurement": "MIC", "setting": "[2]", "result": 4, "unit": "µg/mL"}, {"measurement": "MIC", "setting": "[3]", "result": 8, "unit": "µg/mL"}, {"measurement": "MIC", "setting": "[4]", "result": 4, "unit": "µg/mL"}, {"measurement": "MIC", "setting": "[5]", "result": "> 512", "unit": "µg/mL"}, {"measurement": "MIC", "setting": "[6]", "result": 8, "unit": "µg/mL"}]}, {"compound": "CN(C)[C@@H]1C(O)=C(C(N)=O)C(=O)[C@@]2(O)C(O)=C3C(=O)c4c(O)cccc4[C@@](C)(O)[C@H]3C[C@@H]12", "note": "[TETRACYCLINE]", "values": [{"measurement": "MIC", "setting": "[1]", "result": 4, "unit": "µg/mL"}, {"measurement": "MIC", "setting": "[2]", "result": 2, "unit": "µg/mL"}, {"measurement": "MIC", "setting": "[3]", "result": 1, "unit": "µg/mL"}, {"measurement": "MIC", "setting": "[4]", "result": 2, "unit": "µg/mL"}, {"measurement": "MIC", "setting": "[5]", "result": 64, "unit": "µg/mL"}, {"measurement": "MIC", "setting": "[6]", "result": 1, "unit": "µg/mL"}]}, {"compound": "CO[C@@]1(NC(=O)Cc2cccs2)C(=O)N2C(C(=O)O)=C(COC(N)=O)CS[C@@H]21", "note": "[CEFOXITIN]", "values": [{"measurement": "MIC", "setting": "[1]", "result": 16, "unit": "µg/mL"}, {"measurement": "MIC", "setting": "[2]", "result": 8, "unit": "µg/mL"}, {"measurement": "MIC", "setting": "[3]", "result": 4, "unit": "µg/mL"}, {"measurement": "MIC", "setting": "[4]", "result": 16, "unit": "µg/mL"}, {"measurement": "MIC", "setting": "[5]", "result": 16, "unit": "µg/mL"}, {"measurement": "MIC", "setting": "[6]", "result": 4, "unit": "µg/mL"}]}, {"compound": "C=CC1=C(C(=O)O)N2C(=O)[C@@H](NC(=O)/C(=N\\OCC(=O)O)c3csc(N)n3)[C@H]2SC1", "note": "[CEFIXIME]", "values": [{"measurement": "MIC", "setting": "[1]", "result": 8, "unit": "µg/mL"}, {"measurement": "MIC", "setting": "[2]", "result": 8, "unit": "µg/mL"}, {"measurement": "MIC", "setting": "[3]", "result": 0.125, "unit": "µg/mL"}, {"measurement": "MIC", "setting": "[4]", "result": 8, "unit": "µg/mL"}, {"measurement": "MIC", "setting": "[5]", "result": 8, "unit": "µg/mL"}, {"measurement": "MIC", "setting": "[6]", "result": 0.125, "unit": "µg/mL"}]}, {"compound": "CC1(C)S[C@@H]2[C@H](NC(=O)[C@H](N)c3ccccc3)C(=O)N2[C@H]1C(=O)O", "note": "[AMPICILLIN]", "values": [{"measurement": "MIC", "setting": "[1]", "result": 16, "unit": "µg/mL"}, {"measurement": "MIC", "setting": "[2]", "result": 16, "unit": "µg/mL"}, {"measurement": "MIC", "setting": "[3]", "result": 4, "unit": "µg/mL"}, {"measurement": "MIC", "setting": "[4]", "result": 16, "unit": "µg/mL"}, {"measurement": "MIC", "setting": "[5]", "result": 128, "unit": "µg/mL"}, {"measurement": "MIC", "setting": "[6]", "result": 4, "unit": "µg/mL"}]}, {"compound": "CO/N=C(\\C(=O)N[C@@H]1C(=O)N2C(C(=O)O)=C(COC(C)=O)CS[C@H]12)c1csc(N)n1", "note": "[CEFOTAXIME]", "values": [{"measurement": "MIC", "setting": "[1]", "result": 0.5, "unit": "µg/mL"}, {"measurement": "MIC", "setting": "[2]", "result": 0.5, "unit": "µg/mL"}, {"measurement": "MIC", "setting": "[3]", "result": 0.03, "unit": "µg/mL"}, {"measurement": "MIC", "setting": "[4]", "result": 0.5, "unit": "µg/mL"}, {"measurement": "MIC", "setting": "[5]", "result": "> 8", "unit": "µg/mL"}, {"measurement": "MIC", "setting": "[6]", "result": 0.03, "unit": "µg/mL"}]}, {"compound": "CO/N=C(\\C(=O)N[C@@H]1C(=O)N2C(C(=O)O)=C(COC(N)=O)CS[C@H]12)c1ccco1", "note": "[CEFUROXIME]", "values": [{"measurement": "MIC", "setting": "[1]", "result": 16, "unit": "µg/mL"}, {"measurement": "MIC", "setting": "[2]", "result": 16, "unit": "µg/mL"}, {"measurement": "MIC", "setting": "[3]", "result": 2, "unit": "µg/mL"}, {"measurement": "MIC", "setting": "[4]", "result": 8, "unit": "µg/mL"}, {"measurement": "MIC", "setting": "[5]", "result": "> 32", "unit": "µg/mL"}, {"measurement": "MIC", "setting": "[6]", "result": 2, "unit": "µg/mL"}]}, {"compound": "CO/N=C(\\C(=O)N[C@@H]1C(=O)N2C(C(=O)O)=C(CSC(=O)c3ccco3)CS[C@H]12)c1csc(N)n1", "note": "[CEFTIOFUR]", "values": [{"measurement": "MIC", "setting": "[1]", "result": 1, "unit": "µg/mL"}, {"measurement": "MIC", "setting": "[2]", "result": 1, "unit": "µg/mL"}, {"measurement": "MIC", "setting": "[3]", "result": 0.25, "unit": "µg/mL"}, {"measurement": "MIC", "setting": "[4]", "result": 1, "unit": "µg/mL"}, {"measurement": "MIC", "setting": "[5]", "result": "> 8", "unit": "µg/mL"}, {"measurement": "MIC", "setting": "[6]", "result": 0.25, "unit": "µg/mL"}]}]}
